Data as given in ChEMBL document CHEMBL1148431, “Structure-activity relationships of novel potent MurF inhibitors” (Bioorg Med Chem Lett, 2004).

Molecular target: T1, UDP-N-acetylmuramoylalanine-D-glutamyl-lysine-D-alanyl-D-alanine ligase (Streptococcus pneumoniae R6, UniProt Q8DNV6)
T1 sequence (Q8DNV6 whole entry): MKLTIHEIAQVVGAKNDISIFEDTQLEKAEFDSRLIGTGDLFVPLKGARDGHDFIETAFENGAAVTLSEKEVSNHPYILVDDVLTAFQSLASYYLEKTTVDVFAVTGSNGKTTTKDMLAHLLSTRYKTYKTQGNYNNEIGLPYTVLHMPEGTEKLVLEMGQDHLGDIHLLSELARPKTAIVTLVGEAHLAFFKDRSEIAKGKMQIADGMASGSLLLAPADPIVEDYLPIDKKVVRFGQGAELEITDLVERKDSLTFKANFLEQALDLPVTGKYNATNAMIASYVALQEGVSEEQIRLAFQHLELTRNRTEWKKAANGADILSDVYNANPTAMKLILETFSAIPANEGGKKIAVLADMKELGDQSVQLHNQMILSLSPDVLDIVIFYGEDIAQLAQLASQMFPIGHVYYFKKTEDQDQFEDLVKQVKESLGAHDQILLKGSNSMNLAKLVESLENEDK
Experiment: Antibacterial activity against UDP-MurNAc-pentapeptide synthetase from Streptococcus pneumoniae.
In short: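 Activity was read as radiolabeled free phosphate released. IC50 was read graphically from four-point concentration plots spanning it. Each point is the mean of at least two determinations, and each IC50 the mean of at least two independent plots.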

In the case of CCN(CC)S(=O)(=O)c1ccc(Cl)c(C(=O)Nc2sc3c(c2CN)CCC3)c1, the IC50 is reported as > 100 µM.

N#Cc1c(NC(=O)c2cc(S(=O)(=O)N3CCOCC3)ccc2Cl)sc2c1CCCC2 gave an IC50 of 1.7 µM.

For CCN(CC)S(=O)(=O)c1ccc(Cl)c(CNc2sc3c(c2C#N)CCC3)c1, the IC50 was > 100 µM.

N#Cc1c(NC(=O)c2cc(S(=O)(=O)N3CCOCC3)ccc2Cl)sc2c1CCC2 gave an IC50 of 9 µM.

N#Cc1c(NC(=O)c2cc(S(=O)(=O)N3CCOCC3)c(Cl)cc2Cl)sc2c1CCCC2 gave an IC50 of 1 µM.

CN(C)CCCNS(=O)(=O)c1ccc(Cl)c(C(=O)Nc2sc3c(c2C#N)CCC3)c1 was tested, and the IC50 was > 100 µM.

With CCOC(=O)c1c(NC(=O)c2cc(S(=O)(=O)N(CC)CC)ccc2Cl)sc2c1CCC2 the IC50 was > 100 µM.

In the case of N#Cc1c(NC(=O)c2cc(S(=O)(=O)N3CCOCC3)c(F)cc2Cl)sc2c1CCC2, the IC50 is reported as 6.4 µM.

For CCN(CC)S(=O)(=O)c1ccc(Cl)c(C(=O)Nc2sc3c(c2C#N)CCC3)c1, the IC50 was 8 µM.

With N#Cc1c(NC(=O)c2cc(S(=O)(=O)N3CCOCC3)c(Cl)cc2Cl)sc2c1CCC(c1ccccc1)C2 (centres undefined) the IC50 was 0.07 µM.

N#Cc1c(NC(=O)c2cc(S(=O)(=O)N3CCOCC3)c(NCCCO)cc2Cl)sc2c1CCC2 was tested, and the IC50 was > 100 µM.

With CNc1cc(Cl)c(C(=O)Nc2sc3c(c2C#N)CCC3)cc1S(=O)(=O)N1CCOCC1 the IC50 was 62 µM.

N#Cc1c(NC(=O)c2cc(S(=O)(=O)Nc3ccccc3)ccc2Cl)sc2c1CCC2 was tested, and the IC50 was 26 µM.

Compound CN(C)CCCNc1ccc(S(=O)(=O)N2CCOCC2)cc1C(=O)Nc1sc2c(c1C#N)CCC2 has an IC50 of 74 µM.

With CCN(CC)S(=O)(=O)c1ccc(Cl)c(C(=O)Nc2sc3c(c2C#N)CCCCC3)c1 the IC50 was 3.4 µM.

For CCN(CC)S(=O)(=O)c1ccc(Cl)c(C(=O)N(C)c2sc3c(c2C#N)CCC3)c1, the IC50 was > 100 µM.

In the case of CCN(CC)S(=O)(=O)c1ccc(Cl)c(C(=O)Nc2sc3c(c2C#N)CCCC3)c1, the IC50 is reported as 1.4 µM.

In the case of CC(COc1ccc(S(=O)(=O)N2CCOCC2)cc1C(=O)Nc1sc2c(c1C#N)CCC2)c1ccccc1 (centres undefined), the IC50 is reported as > 100 µM.

In the case of CCN(CC)S(=O)(=O)c1ccc(Cl)c(C(=O)Nc2sc3c(c2C(N)=O)CCC3)c1, the IC50 is reported as 66 µM.

With CCN(CC)S(=O)(=O)c1ccc(Cl)c(C(=O)Nc2sc3c(c2CNC(C)=O)CCC3)c1 the IC50 was > 100 µM.

With CCOC(=O)C1CCc2c(sc(NC(=O)c3cc(S(=O)(=O)N(CC)CC)ccc3Cl)c2C#N)C1 (centres undefined) the IC50 was 6 µM.

CCN(CC)S(=O)(=O)c1cc(C(=O)Nc2sc3c(c2C#N)CCC3)c(Cl)cc1Cl was tested, and the IC50 was 5.2 µM.

CNS(=O)(=O)c1ccc(Cl)c(C(=O)Nc2sc3c(c2C#N)CCC3)c1 showed an IC50 of 15 µM.

CN(C)CCCNc1cc(Cl)c(C(=O)Nc2sc3c(c2C#N)CCC3)cc1S(=O)(=O)N1CCOCC1 was tested, and the IC50 was > 100 µM.

N#Cc1c(NC(=O)c2cc(S(=O)(=O)N3CCOCC3)c(Cl)cc2Cl)sc2c1CCC(c1ccc(O)cc1)C2 (centres undefined) showed an IC50 of 0.022 µM.

For CCN(CC)S(=O)(=O)c1ccc(Cl)c(C(=O)Nc2sc3c(c2C#N)CCC(c2ccc(O)cc2)C3)c1 (centres undefined), the IC50 was 0.054 µM.

For N#Cc1c(NC(=O)c2cc(S(=O)(=O)N3CCOCC3)ccc2Br)sc2c1CCC2, the IC50 was 4.2 µM.

With CCN(CC)S(=O)(=O)c1ccc(Cl)c(C(C)Nc2sc3c(c2C#N)CCC3)c1 (centres undefined) the IC50 was > 100 µM.

With CCOc1ccc(S(=O)(=O)N2CCOCC2)cc1C(=O)Nc1sc2c(c1C#N)CCC2 the IC50 was > 100 µM.

CN(C)c1ccc(S(=O)(=O)N2CCOCC2)cc1C(=O)Nc1sc2c(c1C#N)CCC2 was tested, and the IC50 was > 100 µM.

In the case of N#Cc1c(NC(=O)c2cc(S(=O)(=O)N3CCOCC3)c(Cl)cc2Cl)sc2c1CCC2, the IC50 is reported as 0.3 µM.

N#Cc1c(NC(=O)c2cccc(S(=O)(=O)N3CCOCC3)c2)sc2c1CCC2 was tested, and the IC50 was > 100 µM.

N#Cc1c(NC(=O)c2cc(S(=O)(=O)N3CCOCC3)ccc2Cl)sc2c1CCCCC2 showed an IC50 of 4.2 µM.

Work on CCN(CC)S(=O)(=O)c1cc(C(=O)Nc2sc3c(c2C#N)CCC(c2ccc(O)cc2)C3)c(Cl)cc1Cl (centres undefined) yielded an IC50 of 0.067 µM.
